Screening data from PubChem.
dFosB activator: activators of mouse delta FosB homodimer; P13346; purified delta FosB, TAMRA-CDK5 oligo fluorescence polarization; percent of positive-control signal above neutral wells; activation, % at 25 µM; actives 0.99% (n = 340,000); AID 493131;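 active means mean activation above about 17%, with every replicate also reaching it, limit read from the data, passing the limit was not always enough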
Target sequence (P13346 whole entry, looked up): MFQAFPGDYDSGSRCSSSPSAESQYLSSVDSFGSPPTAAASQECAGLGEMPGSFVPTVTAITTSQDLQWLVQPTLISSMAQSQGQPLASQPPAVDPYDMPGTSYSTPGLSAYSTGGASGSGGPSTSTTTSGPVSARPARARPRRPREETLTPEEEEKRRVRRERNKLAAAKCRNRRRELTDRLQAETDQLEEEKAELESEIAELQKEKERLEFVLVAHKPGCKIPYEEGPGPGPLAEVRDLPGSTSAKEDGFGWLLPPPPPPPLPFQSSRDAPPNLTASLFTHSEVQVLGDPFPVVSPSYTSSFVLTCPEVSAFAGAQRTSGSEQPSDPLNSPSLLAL
PAX8 inh HTS: PAX8 transcriptional activity inhibition; inhibition, % at 12.6 µM; actives 1.2% (n = 360,000); AID 652154; RMG-I TPO-luciferase reporter, SteadyGlo, 24 h;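 active means mean replicate inhibition at least 60% with every replicate also reaching 60%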;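 further: luciferase light reporting Pax8 driven TPO promoter activity; plate controls were median of neutral control wells for no effect and mitoxantrone controls for full effect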
INS-1E GSIS act: GLuc luminescence reporter in INS-1E cells, primary screen for activators of glucose-dependent secretion of insulin; actives 0.61% (n = 370,000); activation, % at 16.6 µM; AID 743287; INS-1E GLuc reporter insulin secretion, 2-3 h;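 active means lowest replicate activation of at least 40%, so every replicate reaches that level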;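 further: 0% = median of neutral control wells and 100% = median of IBMX positive control wells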
Env fusion inh: HIV envelope-mediated fusion inhibition. HeLa-JRFL Env/CEM21 cell fusion, luciferase. actives 1.1% (n = 360,000). AID 651610. inhibition, % at 12.3 µM;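 active means mean replicate inhibition score of at least 50 and every replicate individually at or above 50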;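 further: 0% = plate neutral controls and 100% = maraviroc near 300 nM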
CDK5 inh: blocks human CDK5/p35 kinase activity. AID 488839. inhibition, % at 10 µM. Recombinant CDK5/p35, ADP-Glo luminescence, 60 min. actives 0.01% (n = 330,000);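 active means highest replicate inhibition of at least 50% and at least 75% of replicates reaching 50%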;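 further: plate controls were DMSO neutral control for no effect and GW8510 at 10 µM for full effect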
Cneo AK release: Cryptococcus neoformans lysis via adenylate kinase release. lysis activity, % at 15 µM. actives 0.2% (n = 360,000). AID 651654. C. neoformans lysis, adenylate kinase release luminescence, 4 h; normalised: neutral wells 0, clomiphene wells 100;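 active means mean lysis activity across replicates of at least 80%, whatever share of replicates individually reach that level; inactive means mean lysis activity below 80%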
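read-out = cell lysis signal | test system = log-phase Cryptococcus neoformans yeast cells | input = cells at 5 × 10^6 per mL | medium = fresh YPD growth medium | signal = luminescent adenylate kinase detection reagent | timing = 4 h at 37 °C static, read 1 h later | dosing = single dose | controls = Clomiphene as positive lysis control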
Starred values were filed as active, the others as inactive; ? = inconclusive; nt = no result shown; ! = repeats disagree; [ ] = remark or other dose. This is a sample that favours compounds with a hit; in the whole collection about 2.9% have one here.

SMILES | dFosB activator | PAX8 inh HTS | INS-1E GSIS act | Env fusion inh | CDK5 inh | Cneo AK release
CCCc1cc(N2CCCC(C(=O)NCc3ccc4c(c3)OCO4)C2)n2ncnc2n1 (stereo not given) | -3 | nt | 54* | nt | 1 | -1
COc1cccc(CN2CCCCN3[C@H](C2)[C@@H](c2ccc(C#Cc4cccnc4)cc2)[C@@H]3CO)c1 | nt | 13 | -14 | nt | nt | 1
CC(C)NC(=O)N(C)C[C@@H]1Oc2c(NS(=O)(=O)c3cn(C)cn3)cccc2C(=O)N([C@@H](C)CO)C[C@@H]1C | nt | nt | 14 | 21[16.7 µM] | nt | -3
Cc1ccc(S(=O)(=O)Nc2ccc3c(c2)CC(=O)N([C@H](C)CO)C[C@H](C)[C@@H](CN(C)S(=O)(=O)c2cn(C)cn2)O3)cc1 | nt | -18 | 7 | -20[16.7 µM] | nt | 1
COC(=O)[C@H]1[C@H](CO)[C@H]2Cn3c(ccc(-c4ccc(F)cc4)c3=O)[C@H]2N1S(C)(=O)=O | nt | 4 | 11 | nt | nt | 2
C[C@@H]1CN([C@H](C)CO)C(=O)c2cc(NC(=O)Nc3cccc4ccccc34)ccc2O[C@@H]1CN(C)Cc1ccc(C(F)(F)F)cc1 | nt | nt | -16 | 74*[16.7 µM] | nt | 50
COCCCNc1nc(N)c([N+](=O)[O-])c(NCc2ccccc2)n1 | -6 | -5 | 10 | -12 | 1 | 0
C[C@@H]1CN([C@H](C)CO)C(=O)c2cc(C3=CCCCC3)cnc2O[C@H]1CN(C)C(=O)CN1CCOCC1 | nt | nt | 171* | -24[16.7 µM] | nt | 1
CCCNC(=O)COC(=O)/C=C/c1ccc2c(c1)OCO2 | 4 | 69* | -5 | nt | 0 | nt
C[C@@H]1CCCCO[C@H](CN(C)S(=O)(=O)c2ccc(Cl)cc2)[C@H](C)CN([C@H](C)CO)C(=O)c2cc(NS(=O)(=O)c3ccccc3)ccc2O1 | nt | 33 | -47 | 44[16.7 µM] | nt | 0
Cc1ccccc1C(=O)N[C@H](C(=O)N1CCC[C@H]1C(=O)NCc1ccccc1)c1ccccc1 | nt | -14 | nt | 56* | nt | nt
C[C@@H]1CCCCO[C@H](CN(C)CC2CCCCC2)[C@H](C)CN([C@H](C)CO)C(=O)c2cc(NS(=O)(=O)c3ccccc3)ccc2O1 | nt | 92* | -10 | 11[16.7 µM] | nt | 5
Cc1ccc(NC(=O)c2onc(C)c2Cl)cc1 | 4 | -87 | -4 | -31 | 0 | -2
CCOC(=O)Cc1nn(Cc2ccc(Cl)cc2)c(=O)c2ccccc12 | -6 | 0 | 20 | 11 | 0 | 4
O=C(Nc1ccc(F)cc1)N1CCCCN2[C@H](CO)[C@@H](c3ccc(-c4ccccc4F)cc3)[C@@H]2C1 | nt | 5 | nt | nt | nt | 2
O=C(Nc1ccc2nn(-c3ccccc3)nc2c1)c1cccnc1 | -19 | nt | nt | nt | 0 | -1
O=C(Nc1nnc(-c2ccccc2F)s1)Nc1ccccc1F | -4 | -36 | 13 | -10 | 0 | nt
CCN(CC)c1ccc(/C=N/Nc2nc3ccccc3[nH]2)cc1 | 39* | 81* | -29 | 13 | 2 | -1
CC(C)NC(=O)C1(C)CSCC(=O)N1CCCN1CCOCC1 (stereo not given) | nt | -11 | 26 | 4 | nt | nt
O=C(C[C@@H]1CC[C@H]2[C@@H](COC[C@H](O)CN2C(=O)Nc2ccc(Cl)c(Cl)c2)O1)NCc1ccc(Cl)cc1 | nt | 95* | -13 | nt | nt | -3
C[C@H]1CCCCO[C@H](CN(C)CC2CCCCC2)[C@@H](C)CN([C@@H](C)CO)C(=O)c2cc(NC(=O)Nc3ccc(F)cc3)ccc2O1 | nt | 68* | -28 | ? | nt | 2
O=C(CCSc1ccccc1)Nc1nccs1 | 1 | nt | 16 | -52 | 2 | nt
OC(CNCC(c1ccc(Cl)cc1Cl)c1c[nH]c2ccccc12)c1ccccc1 (stereo not given) | 83* | 93* | -26 | 37 | -1 | 7
COC(=O)c1ccc2c(c1)C(=O)/C(=C/c1ccc(C)cc1)O2 | 0 | -32 | 19 | -16 | 0 | 0
C[C@@H]1CCCCO[C@@H](CN(C)Cc2ccc(C(=O)O)cc2)[C@@H](C)CN([C@@H](C)CO)C(=O)c2cc(NC(=O)CCC(F)(F)F)ccc2O1 | nt | nt | 5 | -7[16.7 µM] | nt | 0
SMILES | dFosB activator | PAX8 inh HTS | INS-1E GSIS act | Env fusion inh | CDK5 inh | Cneo AK release
CCN1CCN(Cc2ccc(NC(=O)c3ccc(C)c(NC(=O)c4ccc5n[nH]nc5c4)c3)cc2C(F)(F)F)CC1 | -10 | -6 | 10 | 18 | 0 | 26
CCCCCCN1C=CC(=C2C(=O)c3ccccc3C2=O)C=C1 | 1 | 67* | 1 | 44 | -2 | -10
COc1cccc(C#Cc2ccc([C@H]3[C@@H](CO)N(C(=O)C4CCC4)[C@H]3C#N)cc2)c1 | nt | 71* | 11 | 27[16.7 µM] | nt | -3
CC(C)CC(=O)N1CC=CC[C@@H](c2ccc(Cl)cc2)N(Cc2ccc(Cl)cc2)C(=O)[C@@H]1Cc1ccccc1 | -10 | -1 | -21 | 76* | 1 | 1
COC(=O)C1=C(C)N(Cc2ccc(C(F)(F)F)cc2)C(=NCc2ccccc2)NC1c1cccc(C(F)(F)F)c1 (stereo not given) | nt | ? | 158* | 45 | nt | nt
CCCOc1ccc(/C=N/NC(=O)CN2CCCCC2)cc1OCC | -5 | 5 | 4 | -6 | 0 | -3
C[C@@H]1CN([C@H](C)CO)C(=O)c2cc(C3=CCCCC3)cnc2O[C@H]1CN(C)C(=O)Cc1cccnc1 | nt | nt | -10 | -51[16.7 µM] | nt | 104*
O=[N+]([O-])c1cccc(-c2nc(-c3cccs3)c(-c3cccs3)[nH]2)c1 | 1 | 58 | nt | -84 | -1 | -4
C=C1C(=O)O[C@@H]2[C@H]1[C@@H](OC(=O)/C(C)=C/C)C/C(C)=C\C(=O)/C=C(\C)[C@@H]2O | -18 | 98* | 48 | -141 | 1 | 3
CCOC(=O)N1CCC(NC(=O)c2ccc3c(c2)N=C(CC)c2cc(C)ccc2S3)CC1 | 0 | 48 | 6 | 16 | 0 | 0
